In PMC2246419 (EMBO Reports, 2008):

Tests used:
ecotropic MLV retrovirus = experiment: Viral production assay; format: cell-based, human; conditions: 800 nM, TEFLY Mo producer cells
type IIγ PtdInsP kinase = biological target: T1, type IIγ PtdInsP kinase (Homo sapiens, UniProt Q8TBX8); experiment: In vitro lipid kinase assay, type IIγ PtdInsP kinase; format: biochemical; conditions: even at 10 μM; data not shown
T1 sequence (Q8TBX8 1-421): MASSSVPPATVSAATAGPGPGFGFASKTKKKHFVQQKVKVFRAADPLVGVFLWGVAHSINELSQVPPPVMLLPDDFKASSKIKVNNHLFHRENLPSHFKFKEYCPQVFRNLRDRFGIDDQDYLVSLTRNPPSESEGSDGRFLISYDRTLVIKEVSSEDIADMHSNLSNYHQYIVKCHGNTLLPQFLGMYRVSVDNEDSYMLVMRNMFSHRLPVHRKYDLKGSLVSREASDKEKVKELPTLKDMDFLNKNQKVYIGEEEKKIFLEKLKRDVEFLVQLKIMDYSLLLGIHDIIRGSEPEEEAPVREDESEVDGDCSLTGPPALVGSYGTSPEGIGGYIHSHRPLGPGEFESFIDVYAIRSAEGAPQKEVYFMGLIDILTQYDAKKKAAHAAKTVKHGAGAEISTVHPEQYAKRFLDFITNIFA

type Iα PtdInsP kinase = experiment: In vitro lipid kinase assay, type Iα PtdInsP kinase; format: biochemical, mouse
NIH3T3 cells [1] = experiment: Lysotracker staining of swollen vesicles; format: cell-based, mouse; conditions: 800 nM 3 h, Lysotracker Red DND-99
Summary of the method: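 NIH3T3 cells were exposed to test compound at 800 nM for 3 h. Lysotracker Red DND-99 (100 nM) was added to the medium for the final 0.5 h, and the acidotropic dye was imaged in the enlarged vesicles.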

NIH3T3 cells [2] = experiment: In vivo measurement of phosphoinositide levels in 32P-labelled cells; format: cell-based, mouse; conditions: 800 nM
[3] = system: PKB Ser 473 phosphorylation in NIH3T3 cells; experiment: Western blot of serum-stimulated PKB Ser 473 phosphorylation; format: cell-based, mouse
p110α = p110α (Bos taurus, UniProt P32871); experiment: In vitro lipid kinase assay, GST-p110α; format: biochemical
NIH3T3 cells [4] = experiment: Cell division and growth curves; format: cell-based, mouse; conditions: 800 nM

Sequence of p110α (P32871 whole entry): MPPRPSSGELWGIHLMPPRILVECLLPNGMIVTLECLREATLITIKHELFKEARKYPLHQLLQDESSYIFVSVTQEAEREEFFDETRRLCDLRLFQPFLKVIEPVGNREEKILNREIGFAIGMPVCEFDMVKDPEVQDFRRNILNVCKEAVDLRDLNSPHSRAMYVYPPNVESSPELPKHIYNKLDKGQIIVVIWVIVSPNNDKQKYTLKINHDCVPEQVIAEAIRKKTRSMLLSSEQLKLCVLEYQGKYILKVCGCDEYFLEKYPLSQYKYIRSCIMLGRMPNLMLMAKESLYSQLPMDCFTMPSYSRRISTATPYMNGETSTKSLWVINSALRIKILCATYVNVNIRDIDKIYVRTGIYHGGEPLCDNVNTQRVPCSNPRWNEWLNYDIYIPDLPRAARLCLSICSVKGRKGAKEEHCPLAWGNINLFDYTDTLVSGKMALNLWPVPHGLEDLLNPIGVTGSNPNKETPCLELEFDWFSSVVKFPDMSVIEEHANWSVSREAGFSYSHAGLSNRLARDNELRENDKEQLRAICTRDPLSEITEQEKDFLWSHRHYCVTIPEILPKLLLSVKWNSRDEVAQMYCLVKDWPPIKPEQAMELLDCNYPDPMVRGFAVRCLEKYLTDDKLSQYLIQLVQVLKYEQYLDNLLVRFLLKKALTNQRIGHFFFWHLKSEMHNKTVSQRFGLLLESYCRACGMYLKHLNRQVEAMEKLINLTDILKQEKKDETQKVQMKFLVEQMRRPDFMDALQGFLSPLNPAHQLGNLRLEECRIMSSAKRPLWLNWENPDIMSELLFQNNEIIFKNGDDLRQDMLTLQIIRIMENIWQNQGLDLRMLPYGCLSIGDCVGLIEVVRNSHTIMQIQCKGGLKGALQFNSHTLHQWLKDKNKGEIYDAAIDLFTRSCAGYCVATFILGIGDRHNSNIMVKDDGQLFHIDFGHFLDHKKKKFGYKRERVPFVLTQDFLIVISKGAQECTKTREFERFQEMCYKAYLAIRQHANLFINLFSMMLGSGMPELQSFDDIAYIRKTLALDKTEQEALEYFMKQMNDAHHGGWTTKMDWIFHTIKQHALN

Nc1ccc(C(=O)Nc2cccc(-c3nc(N4CCOCC4)c4oc5ncccc5c4n3)c2)cn1 [YM201636]
Reduction of virus released into the medium (ecotropic MLV retrovirus): 80% | Inhibition of type IIγ PtdInsP kinase (type IIγ PtdInsP kinase): did not inhibit | type Iα PtdInsP kinase IC50 fold greater than against PIKfyve (type Iα PtdInsP kinase): around 100 fold | IC50 (type Iα PtdInsP kinase; read-out: type Iα PtdInsP kinase IC50, mouse enzyme, data not shown): > 2 µM | Acidification of swollen vesicles (NIH3T3 cells [1]): poorly acidified | Decrease of PtdIns(3,5)P2 production (NIH3T3 cells [2]): 80% | Decrease of PtdIns(4,5)P2 (NIH3T3 cells [2]): around 20% | Effect on all other phosphoinositides identified (NIH3T3 cells [2]): remained largely unaltered | Effect on PKB Ser 473 phosphorylation ([3]; 800 nM): no influence | IC50 (p110α; p110α IC50, 50 μM ATP, 100 μM PtdIns substrate): 3 µM | p110α IC50 fold higher than for PIKfyve (p110α; same assay conditions): ~100 fold | Effect on cell division (NIH3T3 cells [4]): does not inhibit cell division

Oc1cccc(-c2nc(N3CCOCC3)c3oc4ncccc4c3n2)c1 [YM211103]
Effect on serum-stimulated phosphorylation of PKB ([3]; increasing concentrations): decreased
